Source: PubChem (several laboratories)
Hits are enriched below; roughly 1.5% of the tested compounds scored in any of these assays.
NSD2 inh = blocks human histone methyltransferase NSD2 | actives 0.54% (n = 310,000) | NSD2 peptide methylation, AlphaScreen, 120 min | O96028 | inhibition, % at 12.5 µM | AID 743445
Target sequence (O96028 whole entry, looked up): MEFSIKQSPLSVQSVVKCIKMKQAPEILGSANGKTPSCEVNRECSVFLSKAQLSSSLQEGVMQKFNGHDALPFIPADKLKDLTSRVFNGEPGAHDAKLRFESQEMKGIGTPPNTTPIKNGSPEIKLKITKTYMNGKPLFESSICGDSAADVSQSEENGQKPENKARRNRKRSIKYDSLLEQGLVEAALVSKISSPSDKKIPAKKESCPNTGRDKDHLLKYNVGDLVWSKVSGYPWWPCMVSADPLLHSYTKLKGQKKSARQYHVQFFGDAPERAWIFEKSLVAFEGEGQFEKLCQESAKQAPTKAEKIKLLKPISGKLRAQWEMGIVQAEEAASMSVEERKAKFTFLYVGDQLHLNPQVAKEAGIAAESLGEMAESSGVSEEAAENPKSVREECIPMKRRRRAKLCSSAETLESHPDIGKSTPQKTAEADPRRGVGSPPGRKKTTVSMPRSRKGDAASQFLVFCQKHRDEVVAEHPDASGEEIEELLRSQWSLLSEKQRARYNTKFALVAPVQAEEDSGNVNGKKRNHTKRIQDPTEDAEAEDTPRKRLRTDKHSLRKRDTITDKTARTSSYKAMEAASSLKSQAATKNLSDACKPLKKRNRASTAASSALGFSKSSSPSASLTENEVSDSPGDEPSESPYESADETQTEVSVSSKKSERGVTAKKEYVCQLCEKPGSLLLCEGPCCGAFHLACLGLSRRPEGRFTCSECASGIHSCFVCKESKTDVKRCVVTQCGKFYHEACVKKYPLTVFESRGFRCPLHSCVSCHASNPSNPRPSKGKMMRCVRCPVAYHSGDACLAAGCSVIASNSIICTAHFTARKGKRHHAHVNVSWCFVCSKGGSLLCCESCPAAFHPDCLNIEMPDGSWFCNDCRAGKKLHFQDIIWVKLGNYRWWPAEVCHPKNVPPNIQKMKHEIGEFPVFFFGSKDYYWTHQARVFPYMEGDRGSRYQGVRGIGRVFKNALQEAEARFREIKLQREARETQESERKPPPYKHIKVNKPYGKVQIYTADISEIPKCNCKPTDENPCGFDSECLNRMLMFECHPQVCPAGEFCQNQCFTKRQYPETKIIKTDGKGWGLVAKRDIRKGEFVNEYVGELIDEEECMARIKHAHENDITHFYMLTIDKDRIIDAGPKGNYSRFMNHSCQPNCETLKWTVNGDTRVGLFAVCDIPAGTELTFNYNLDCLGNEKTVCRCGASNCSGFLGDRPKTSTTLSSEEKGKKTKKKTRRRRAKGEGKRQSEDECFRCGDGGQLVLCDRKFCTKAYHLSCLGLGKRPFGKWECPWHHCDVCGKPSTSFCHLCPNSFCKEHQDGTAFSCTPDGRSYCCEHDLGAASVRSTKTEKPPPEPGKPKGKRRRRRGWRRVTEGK
HCV NS3 hel inh = HCV NS3 helicase inhibition | inhibition, % at 10.9 µM | NS3 helicase DNA unwinding, Cy5 molecular beacon fluorescence | actives 0.56% (n = 290,000);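 active means inhibition above the mean of all tested compounds plus 3 SD, set per campaign, cut at about 35% in these data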;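 further: 0% = DMSO wells and 100% = thioflavine S control wells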
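Assay system: hepatitis C virus NS3 helicase domain fragment enzyme. Also added: annealed dual-labelled DNA beacon duplex, ATP-started. Timing: 1 h reaction at 25 °C, ATP-initiated. Technique: Cy5 fluorescence at 0 and 60 min, beacon hairpin quenching. Evaluation: % inhibition of unwinding. Replication: one well per compound.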
DNMT1 block = DNMT1 (human) enzyme inhibition; P26358; DNMT1 molecular beacon, Hinp1I cleavage, fluorescence; inhibition (reported as % activation of signal), % at 10 µM; actives 0.83% (n = 360,000); AID 588458
Casp6 inh = inhibitors of human caspase-6; purified caspase-6, Z-VEID-R110 cleavage fluorescence; inhibition, % at 12.5 µM; actives 0.53% (n = 350,000); AID 686996;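 active means mean inhibition across replicates at least about 35%, with every replicate also reaching that limit, limit read from the data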;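 further: 0% = median of neutral control wells and 100% = no fluorescence left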
The depositor's hits bear a star; . = no result shown; + = active, no number. Unless noted, no stated cut-off is given here; in the data, active means inhibition above about 50%; inactive means the rest.

SMILES	NSD2 inh	HCV NS3 hel inh	DNMT1 block	Casp6 inh
Cc1cccc(C)c1N=Nc1c(C)cc(O)cc1C	57.7*	-3.9	7.4	3.0
Cc1ccc(Sc2ccc(S(=O)(=O)Nc3ccc(CC(=O)O)cc3)cc2)cc1C	7.2	.	0.1	41.1*
O=C(/C=C/c1cccs1)N1CCN(c2ccc(O)cc2)CC1	6.2	13.8	-0.1	61.9*
CCCNC(=O)C[C@H]1CC[C@H]2[C@@H](COC[C@@H](O)CN2Cc2cccc(F)c2)O1	.	.	.	-3.1
CCCCCc1ccc(CC(=O)N2CCOCC2)cc1	-1.5	-0.8	1.0	50.3*
C[C@@H]1CN([C@@H](C)CO)C(=O)c2cc(NC(=O)NC3CCCCC3)ccc2O[C@@H](C)CCCCO[C@@H]1CN(C)C(=O)c1ccccc1	.	.	.	0.8
CCN(c1ccccc1)c1cc2ccccc2c(=O)[nH]1	41.2	18.9	5.8	64.6*
C/C=C/c1ccc2c(c1)[C@@H]1[C@@H](CCN1S(=O)(=O)c1ccccc1C)[C@H](CO)N2	.	.	.	-0.3
O=C(Cn1cnc([N+](=O)[O-])n1)c1ccc(O)c(O)c1	14.1	1.0	3.3	42.6*
CCCNC(=O)N(C)C[C@@H]1Oc2cc(-c3ccc(C)cc3)ccc2S(=O)(=O)N([C@H](C)CO)C[C@H]1C	.	.	.	4.7
Oc1[nH]c2ccccc2c1N=Nc1nc2ccccc2s1	3.1	-1.1	1.6	.
O=C(N/C=C/c1ccco1)NCc1ccccc1	20.5	24.2	60.5*	41.6*
O=C(O)CCCn1c(O)c(C=C2N=c3ccccc3=N2)sc1=S	.	7.6	3.3	40.6*
O=C(Nc1cccc2ccccc12)C1CCN(C(=O)NCc2ccccc2)CC1	12.4	1.9	-10.5	.
COc1ccc2sc3cccc(NCCN(C)C)c3c(=O)c2c1	40.9	.	55.5*	11.0
COc1ccc(CN(C)C(=O)c2ccc(OCC(=O)Nc3cccc(C(F)(F)F)c3)c(OC)c2)c(OC)c1	-1.8	.	-5.6	56.7*
CC1OC2CC(=O)OC2C2=C1C(=O)c1c(O)cccc1C2=O (stereo not drawn)	.	.	74.7*	84.8*
CCOc1ccc(NC(=S)NC(=O)/C=C/c2ccc(OC)c(OC)c2)c([N+](=O)[O-])c1	-7.1	-5.5	-10.6	.
CCOC(=O)C1CCN(Cc2cn[nH]c2-c2ccccc2)CC1	125.7*	11.0	-1.9	.
Cc1ccc2c(c1)c1c(n2CC(O)CN2CCC(C)CC2)CCCC1 (stereo not drawn)	9.1	-65.8	-0.5	45.9*
NNC(=O)CNC(=O)Nc1n[nH]c(=S)s1	-1.1	.	-3.1	61.3*
O=C(N/C=C/c1ccco1)OCc1ccccc1	0.4	27.5	-4.8	3.0
Cc1nc2c3cc(F)ccc3n(Cc3ccc(F)cc3)c2s1	3.5	3.3	-10.4	-3.3
CCc1ccc[n+](-c2[nH]c(=O)sc2/C=N/N=C(\[O-])c2ccncc2)c1	0.8	9.6	1.6	1.2
O=C1ON=C(c2ccccc2)/C1=C\c1ccco1	13.7	25.3	2.0	35.9*
SMILES	NSD2 inh	HCV NS3 hel inh	DNMT1 block	Casp6 inh
Cc1ccc(C(=O)NCc2ccc3c(c2)OCO3)o1	1.3	6.7	-1.0	-3.3
O=C(O)c1cccc(-n2c(O)c(C=C3N=c4ccccc4=N3)sc2=S)c1	.	32.4	-7.8	59.2*
O=C(O)CSCC(=O)N(Cc1ccccc1)c1nc(-c2ccccc2)c(-c2ccccc2)s1	2.4	-11.6	18.7	37.4*
O=C(Cc1ccncc1)NCC[C@@H]1CC[C@H](NC(=O)C2CCCCC2)[C@@H](CO)O1	.	.	.	0.0
COC(=O)c1ccc(=O)c2nc3/c(=C/O)c(O)cc(=O)c3[nH]c12	.	18.1	107.5*	65.5*
Cc1ccc(/C=C2/C(=O)ON=C2c2ccccc2)o1	10.0	21.4	22.5	59.6*
Cc1ccc(NC(=O)c2nc[nH]c2C(=O)NCCCCCCNC(=O)c2[nH]cnc2C(=O)Nc2ccc(C)cc2)cc1	.	.	28.0	-2.0
CCCC#Cc1ccc([C@H]2[C@@H](CO)N(C(C)=O)[C@H]2CNC(=O)C2CCCC2)cc1	.	.	.	2.3
Cc1ccc(/C=C(\CCC(=O)O)c2nc3ccccc3s2)cc1[N+](=O)[O-]	0.4	10.1	0.1	11.0
COc1cc(O)c2c(c1)oc(=O)c1c3cc(O)c(O)cc3oc21	.	.	.	76.7*
CCCN(C)C[C@@H]1Oc2ncc(-c3ccccc3OC)cc2C(=O)N([C@H](C)CO)C[C@H]1C	.	.	.	3.6
CCc1c(C)c2ccc(OC(C)C(=O)NC(Cc3c[nH]c4ccc(O)cc34)C(=O)O)c(C)c2oc1=O (stereo not drawn)	.	15.4	2.7	10.6
Cc1ccc(S(=O)(=O)Nc2ccc3c(c2)C(=O)N([C@@H](C)CO)C[C@@H](C)[C@@H](CN(C)CC2CCCCC2)OCCCC[C@H](C)O3)cc1	.	.	.	0.7
CCC(=O)N1[C@H](C(=O)N2CCc3ccccc3C2)[C@@H](CO)[C@@H]2Cn3c(cccc3=O)[C@@H]21	.	.	.	1.1
COc1ccc(/C=C/C(=O)N(Cc2ccccc2)c2ccccn2)cc1OC	-1.5	1.7	3.1	-2.1
Cc1ccc(C2=N/C(=C\c3coc4ccccc4c3=O)C(=O)O2)cc1	9.3	.	.	44.1*
CCN(CC)S(=O)(=O)c1cccc(NC(=O)CSc2nnc(N)s2)c1	-2.7	-2.2	-1.1	1.5
CC(C)NC(=O)N(C)C[C@H]1Oc2ccc(NC(=O)CCC(F)(F)F)cc2CC(=O)N([C@@H](C)CO)C[C@H]1C	.	.	.	1.0
COC(=O)C[C@@H]1C[C@H]2c3cc(NC(=O)Nc4ccc(C(F)(F)F)cc4)ccc3O[C@H]2[C@@H](CO)O1	.	.	.	-1.1
Cc1cccc(NC(=S)NC(=O)/C=C/c2ccco2)c1	2.9	34.9	2.0	2.2
CCCCC(=O)NC(=S)Nc1ccc(Cl)c(C(=O)O)c1	0.2	7.9	-1.1	7.3
O=C(/C=C(\O)c1ccc(Cl)cc1)C(=O)NNC(=O)C(O)(c1ccccc1)c1ccccc1	.	54.4*	-1.8	.
COc1ccc(N=Nc2ccc(N)nc2N)cc1	11.0	-10.2	-1.6	2.8
COc1cccc(NS(=O)(=O)c2ccc3c(c2)NC(=O)CC(=O)N3)c1	-1.3	6.0	0.0	99.0*
CC1=NOC(=O)/C1=C\c1ccc(-c2cccc(Cl)c2)o1	0.1	29.6	57.2*	.
SMILES	NSD2 inh	HCV NS3 hel inh	DNMT1 block	Casp6 inh
CCCN(C)C[C@@H]1Oc2cc(C#CCC(C)C)ccc2S(=O)(=O)N([C@@H](C)CO)C[C@@H]1C	.	.	.	0.0
O=C(Nc1cccnc1)c1ccc(COc2cc(Cl)ccc2Cl)o1	-0.7	2.9	-6.1	.
COc1cccc2c(SCC(=O)N/N=C/c3ccc(O)c(O)c3)cc(C)nc12	132.0*	-5.7	7.7	.
O=c1nc2s/c(=C\c3ccc(-c4ccccc4[N+](=O)[O-])o3)c(=O)n2nc1-c1ccccc1	5.5	42.8*	36.8	39.0*
Cc1ccc2c(c1)c1c(n2CC(O)CNC2CCCCC2)CCCC1 (stereo not drawn)	.	-49.6	-8.5	49.5*
CC(=NNC(=S)Nc1ccc(C)cc1)c1ccccn1	20.9	.	-10.9	40.3*
CNc1ccc2c3c(cccc13)C(=O)N(C)C2=O	-13.1	-4.0	+	-37.4
O=c1[nH]c(N2CCOCC2)cc2ccccc12	.	.	-7.5	96.1*
O=C(Nc1nccs1)c1cc(-c2ccccc2)nc2ccccc12	-0.9	-0.6	-0.6	0.6
COc1ccc(/C=N/Nc2nnc(C)n2N)cc1OC(C)=O	-2.7	-3.0	-4.7	7.0
Nc1c(C(=O)Nc2ccc(Br)cc2)sc2nc(N3CCOCC3)c3c(c12)CCCC3	1.0	.	50.1*	-2.0
Cc1cc(C)cc(NC(=O)Cc2ccc(S(=O)(=O)N3CCCC3)s2)c1	-0.2	.	-4.1	51.1*
